Test results from article PMC3578163 (Chemical research in toxicology, 2013).
Where two headings read alike, the source gives them in different places.

Tests used:
hpol κ^19–526 [1] = biological target: T1, hpol κ^19–526 (Homo sapiens, UniProt Q9UBT6); experiment: polymerase-catalyzed primer extension; assay type: biochemical; conditions: read-out: IC50 for inhibition of DNA polymerase activity; five-minute time point; all four dNTPs 0.25 mM, MgCl2 5 mM; 20 nM enzyme, 200 nM DNA, 37 °C
T1 sequence (Q9UBT6 19-526): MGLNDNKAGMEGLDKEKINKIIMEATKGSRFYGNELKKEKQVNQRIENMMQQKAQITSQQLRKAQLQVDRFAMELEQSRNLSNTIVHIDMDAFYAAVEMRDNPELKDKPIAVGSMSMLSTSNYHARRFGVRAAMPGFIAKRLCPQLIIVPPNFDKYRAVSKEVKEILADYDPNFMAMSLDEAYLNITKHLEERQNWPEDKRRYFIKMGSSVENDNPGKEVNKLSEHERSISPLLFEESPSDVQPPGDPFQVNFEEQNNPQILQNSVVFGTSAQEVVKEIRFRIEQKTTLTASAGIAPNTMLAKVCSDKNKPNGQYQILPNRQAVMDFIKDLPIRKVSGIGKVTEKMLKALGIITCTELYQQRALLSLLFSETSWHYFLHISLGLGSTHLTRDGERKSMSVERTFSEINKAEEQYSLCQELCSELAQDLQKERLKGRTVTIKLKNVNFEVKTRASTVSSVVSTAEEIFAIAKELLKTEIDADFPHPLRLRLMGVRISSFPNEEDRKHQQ

hpol η^1–437 = biological target: T2, hpol η^1–437 (Homo sapiens, UniProt Q9Y253); experiment: polymerase-catalyzed primer extension; assay type: biochemical; conditions: read-out: IC50 for inhibition of DNA polymerase activity; all four dNTPs 0.25 mM, MgCl2 5 mM; 20 nM enzyme, 200 nM DNA, 37 °C
T2 sequence (Q9Y253 1-437): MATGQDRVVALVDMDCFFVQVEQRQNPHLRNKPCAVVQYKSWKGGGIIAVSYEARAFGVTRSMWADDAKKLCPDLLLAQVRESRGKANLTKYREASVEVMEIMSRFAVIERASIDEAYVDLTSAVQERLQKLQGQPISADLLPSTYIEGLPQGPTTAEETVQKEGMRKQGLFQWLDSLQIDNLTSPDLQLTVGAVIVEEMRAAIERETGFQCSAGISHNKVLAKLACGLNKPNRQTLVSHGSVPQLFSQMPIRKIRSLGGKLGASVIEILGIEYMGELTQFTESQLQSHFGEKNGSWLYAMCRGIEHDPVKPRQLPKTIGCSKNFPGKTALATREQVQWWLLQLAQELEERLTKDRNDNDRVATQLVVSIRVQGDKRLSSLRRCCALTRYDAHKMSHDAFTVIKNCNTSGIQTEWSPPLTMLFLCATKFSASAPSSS

hpol ι^1–446 = biological target: T3, hpol ι^1–446 (Homo sapiens, UniProt Q9UNA4); experiment: polymerase-catalyzed primer extension; assay type: biochemical; conditions: read-out: IC50 for inhibition of DNA polymerase activity; all four dNTPs 0.25 mM, MgCl2 5 mM; 20 nM enzyme, 200 nM DNA, 37 °C
T3 sequence (Q9UNA4 1-446): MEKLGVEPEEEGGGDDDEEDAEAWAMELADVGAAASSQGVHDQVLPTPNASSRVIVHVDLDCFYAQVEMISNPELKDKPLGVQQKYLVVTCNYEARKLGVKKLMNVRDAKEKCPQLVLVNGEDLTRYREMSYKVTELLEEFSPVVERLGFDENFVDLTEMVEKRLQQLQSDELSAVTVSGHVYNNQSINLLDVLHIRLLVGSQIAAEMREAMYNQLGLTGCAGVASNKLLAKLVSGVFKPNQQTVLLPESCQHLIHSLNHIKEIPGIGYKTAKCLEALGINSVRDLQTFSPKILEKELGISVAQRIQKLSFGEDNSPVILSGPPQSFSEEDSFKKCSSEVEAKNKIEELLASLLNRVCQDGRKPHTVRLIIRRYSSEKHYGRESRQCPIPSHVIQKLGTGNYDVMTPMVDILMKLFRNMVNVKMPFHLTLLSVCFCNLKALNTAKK

hpol ι^26–446 [2] = biological target: T4, hpol ι^26–446 (Homo sapiens, UniProt Q9UNA4); experiment: polymerase-catalyzed primer extension; assay type: biochemical; conditions: read-out: IC50 for inhibition of DNA polymerase activity; all four dNTPs 0.25 mM, MgCl2 5 mM; 20 nM enzyme, 200 nM DNA, 37 °C
T4 sequence (Q9UNA4 26-446): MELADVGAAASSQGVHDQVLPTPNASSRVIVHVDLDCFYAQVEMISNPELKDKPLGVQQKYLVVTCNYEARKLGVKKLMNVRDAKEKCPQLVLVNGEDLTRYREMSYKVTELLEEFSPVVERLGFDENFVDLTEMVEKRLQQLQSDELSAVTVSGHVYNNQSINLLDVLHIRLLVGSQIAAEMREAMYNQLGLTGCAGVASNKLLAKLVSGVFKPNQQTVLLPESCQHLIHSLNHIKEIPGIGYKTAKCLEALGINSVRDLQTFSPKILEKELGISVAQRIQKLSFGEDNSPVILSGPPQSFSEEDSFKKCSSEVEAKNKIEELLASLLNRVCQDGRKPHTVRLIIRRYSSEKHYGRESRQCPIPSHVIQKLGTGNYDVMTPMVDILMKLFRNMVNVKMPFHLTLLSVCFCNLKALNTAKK

hpol κ^19–526 [3] = biological target: T1, hpol κ^19–526; assay type: binding; conditions: for Kd: read-out: Kd,DNA (polymerase binding to primer-template DNA)
In short: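 Recombinant human polymerase (His/GST-tagged, expressed in E. coli BL21(DE3), tags cleaved) titrated into 2 nM FAM-labelled 13/18-mer primer-template at 25 °C. Buffer: 50 mM HEPES pH 7.5, 10 mM KOAc, 10 mM MgCl₂, 0.1 mM ZnCl₂, 0.1 mM EDTA, 10% DMSO, 0.1 mg/mL BSA. MK886 at 0–250 μM, with DMSO as control. Polarization read at ex 485/em 525 nm. Kd fitted with total DNA held constant.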

hpol ι^26–446 [4] = biological target: T4, hpol ι^26–446; assay type: biochemical; conditions: for kcat: dTTP
In short: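 Tripartite substrate built by annealing an unlabelled 19-mer primer, a TAMRA-labelled 10-mer reporter and a BHQ2-labelled 29-mer template (1.4:1:1.5); 50 nM substrate used. Enzyme at 5 nM in 50 mM Tris-HCl pH 8.0, 0.01% Tween-20, 2 mM DTT, 40 mM KCl, 0.25 mM MnCl₂, 25 °C. Inhibitor or DMSO present; dTTP 1–200 μM. Fluorescence (ex 525/em 598 nm) read continuously up to 60 min. Linear-phase velocities fitted to a hyperbola.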

COX1 = conditions: read-out: IC50 value for COX1 inhibition; in vitro activity assays; cited from earlier work

IC50 (hpol κ^19–526 [1]): 63.8 ± 1.7 µM | IC50 (hpol η^1–437): 45.8 ± 8.4 µM | IC50 (hpol ι^1–446): 15.1 ± 2.1 µM | IC50 (hpol ι^26–446 [2]): 8.2 ± 0.6 µM | change in binding affinity for hpol κ relative to that observed for hpol ι^26–446 (hpol κ^19–526 [3]; hpol κ vs hpol ι^26–446): ~ 2 fold | Kd (hpol κ^19–526 [3]; 25 μM MK886): 26 ± 9.1 nM | Kd (hpol κ^19–526 [3]; 50 μM MK886): 24.1 ± 9.4 nM | Kd (hpol κ^19–526 [3]; 100 μM MK886): 31.3 ± 12.1 nM | Kd (hpol κ^19–526 [3]; 150 μM MK886): 70.4 ± 15.7 nM | Kd (hpol κ^19–526 [3]; 250 μM MK886): 67.9 ± 17.1 nM | kcat (hpol ι^26–446 [4]; 20 μM MK886, fluorescence-based assay): 4.4 ± 0.1 min⁻¹ | Fold decrease in kcat/KM,dNTP (hpol ι^26–446 [4]; 20 μM MK886 vs no inhibitor): 1.6 | kcat (hpol ι^26–446 [4]; 40 μM MK886, fluorescence-based assay): 4.3 ± 0.1 min⁻¹ | Fold decrease in kcat/KM,dNTP (hpol ι^26–446 [4]; 40 μM MK886 vs no inhibitor): 2.1 | kcat (hpol ι^26–446 [4]; 60 μM MK886, fluorescence-based assay): 4.1 ± 0.2 min⁻¹ | Fold decrease in kcat/KM,dNTP (hpol ι^26–446 [4]; 60 μM MK886 vs no inhibitor): 2.4 | mechanism of inhibition of DNA polymerase activity (hpol ι^26–446 [4]; fluorescence-based assay, diminished kcat and increased KM,dNTP): mixed-type inhibition
Structure (SMILES): CC(C)c1ccc2c(c1)c(SC(C)(C)C)c(CC(C)(C)C(=O)O)n2Cc1ccc(Cl)cc1 [MK886, 3-[1-(4-chlorobenzyl)-3-t-butyl-thio-5-isoproylindol-2-yl]-2,2-dimethylpropanoic acid]
IC50 (COX1): 8 µM
